# High-throughput results deposited in PubChem BioAssay by Broad Institute.
# Most compounds without a hit are left out; they make up all but 3.1% or so of the library.
# Cneo AK release = causes C. neoformans cell lysis | adenylate kinase release luminescence, 4 h; normalised: neutral wells 0, clomiphene wells 100 | lysis activity, % at 15 µM | actives 0.2% (n = 360,000) | AID 651654;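 active = mean lysis activity across replicates of at least 80%, whatever share of replicates individually reach that level; inactive = mean lysis activity below 80%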
#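 Test system: log-phase Cryptococcus neoformans yeast cells; Quantity: yeast cell density of 5 × 10^6 cells/mL; Buffer or medium: YPD; Doses: single compound concentration per well; Timing: 4 h at 37 °C static, read 1 h later; Measured by: AK luminescence; Read-out basis: lysis from increased AK signal; Control set: Clomiphene as positive control.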
# miR122 inh = blocks miR-122 activity in Huh7 sensor cells; Huh7 miR-122 Renilla luciferase sensor, 48 h; neutral wells = 0, positive control = 100; activation (reporter increase), % at 12.5 µM; actives 0.3% (n = 340,000); AID 602342;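 active = mean replicate activation score at least 90 and every replicate individually at or above 90; inconclusive = only one of the two criteria met; inactive = neither criterion met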;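 also: higher luciferase means less miR-122 activity so hits act as miR-122 inhibitors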
# E-selectin induc = induces E-selectin expression in human endothelial cells; P16581; HUVEC E-selectin immunofluorescence imaging; normalized: neutral wells 0, TNF-alpha wells 100; activation, % at 7.58 µM; actives 0.37% (n = 260,000); AID 686992;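 active = mean E-selectin-positive cell signal at least 10% of the positive control, reached in at least 60% of replicates, without over 20% cell loss; inconclusive = no rule given, readout overlaps actives, possibly toxicity-flagged; inactive = the rest, including those meeting only one limit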
# Target sequence (P16581 whole entry, looked up): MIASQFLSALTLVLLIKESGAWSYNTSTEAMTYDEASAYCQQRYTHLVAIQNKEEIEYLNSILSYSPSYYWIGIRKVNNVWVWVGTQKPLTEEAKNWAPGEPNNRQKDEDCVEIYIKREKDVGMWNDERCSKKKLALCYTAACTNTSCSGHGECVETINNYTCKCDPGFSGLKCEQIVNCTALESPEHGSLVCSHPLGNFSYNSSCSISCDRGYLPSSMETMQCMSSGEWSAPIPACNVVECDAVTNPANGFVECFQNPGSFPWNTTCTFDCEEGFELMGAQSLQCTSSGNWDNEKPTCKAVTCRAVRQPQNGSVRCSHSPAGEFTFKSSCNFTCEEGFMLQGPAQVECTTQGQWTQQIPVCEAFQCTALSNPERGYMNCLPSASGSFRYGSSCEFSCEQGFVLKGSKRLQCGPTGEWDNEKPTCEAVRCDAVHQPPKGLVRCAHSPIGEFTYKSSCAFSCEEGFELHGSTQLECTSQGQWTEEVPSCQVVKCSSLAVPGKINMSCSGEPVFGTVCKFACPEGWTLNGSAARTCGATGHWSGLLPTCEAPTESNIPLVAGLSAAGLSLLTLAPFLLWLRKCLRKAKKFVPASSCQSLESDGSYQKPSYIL
#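 material = human umbilical vein endothelial cells (HUVEC), E-selectin induction | quantity = 3,000 cells/well | medium = EGM-2 growth medium on 0.1% gelatin-coated wells | technique = immunofluorescence imaging | read-out basis = % PE-positive cells | control set = TNF-alpha positive control, DMSO neutral control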
# DENV2 CPE rescue = inhibitors of DENV2 cytopathic effect | DENV2-infected cells, cytopathic effect rescue, plate reader | CPE inhibition, % at 9.99 µM | actives 1.7% (n = 350,000) | AID 651640; in the data active = CPE inhibition above about 20%, passing the limit was not always enough; inconclusive = no clear call, values can overlap the other calls; tested in BHK-21 cells;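 also: 0% = median of neutral control wells and 100% = median of positive control wells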
# rRNA inh HTS = selective bacterial rRNA inhibition in E. coli. actives 1.6% (n = 350,000). AID 720706. GFP signal change (wild-type ribosome), % (concentration not given with the values). E. coli WT GFP vs humanized-ribosome RFP mutants, fluorescence, 24 h; active compounds read low; DMSO median 0, no signal -100;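 active = significant combined selectivity score with lowered wild-type GFP, culture density cut under 30%, mutant RFP and density less affected; inactive = any of these conditions unmet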
# * marks the source's active call; other numbers are inactive results; ? = inconclusive; . = not tested or not shown; ! = repeats disagree; [ ] = remark or other dose.
SMILES,Cneo AK release,miR122 inh,E-selectin induc,DENV2 CPE rescue,rRNA inh HTS
CCN(CC(=O)Nc1ccccc1OC)CC(=O)Nc1c(Cl)ccc(C)c1Cl,0,2,0,3,-26*
CCOc1ccc(OCc2ccc(C(=O)N3CCc4ccccc4C3)o2)cc1,-2,.,.,-1,-28*
Cc1ccc2[nH]c(=O)c(CN(CCCN(C)C)C(=S)NCCc3ccccc3)cc2c1,.,.,4,1,-36*
COc1cccc(N2C(=O)C3C(C2=O)C3(c2ccccc2)c2ccccc2)c1 (stereo not drawn),1,7,0,-3,-33*
CO[C@H]1CN(C)C(=O)c2cc(NS(=O)(=O)c3cccc(F)c3)ccc2OC[C@H](C)N(Cc2cc(F)ccc2F)C[C@@H]1C,1,-11[16.7 µM],0,-9,-2
C[C@H](CO)N1C[C@H](C)[C@H](CN(C)Cc2ccc(C(=O)Nc3ccccc3N)cc2)Oc2ccc(NC(=O)Nc3ccc(F)cc3)cc2CC1=O,.,267*[16.7 µM],2,-3,-16
CCC(=O)N1CC2(C1)CN(C(C)=O)[C@@H](CO)c1[nH]c3cc(OC)ccc3c12,.,.,0,11,4
C[C@H]1CN([C@@H](C)CO)C(=O)Cc2cc(NS(=O)(=O)c3ccccc3)ccc2O[C@@H]1CN(C)Cc1ccc(-c2ccccc2)cc1,2,-5[16.7 µM],0,40*,-3
O=C(CSc1nccc(=O)[nH]1)N1c2ccccc2CCc2ccccc21,2,.,.,6,-34*
CCNC(=O)c1cc2c(c(-c3cccc(-c4ccccc4F)c3)n1)[C@@H](CCO)N(C(=O)CC1CC1)C2,.,.,0,2,-10
Cc1ccc(S(=O)(=O)N(C)C)cc1NS(=O)(=O)c1ccc(Cl)s1,0,15,.,-1,-45*
C[C@]12C(=O)N(c3ccccc3)C(=O)N1[C@H]1c3ccccc3OC[C@@H]1[C@H]2c1ccccc1,-1,3,0,7,5
CC(C)NC(=O)Nc1ccc2c(c1)C(=O)N([C@@H](C)CO)C[C@@H](C)[C@@H](CN(C)Cc1ccc(C(=O)O)cc1)O2,-4,1[16.7 µM],-6,25*,4
O=C(NC[C@H]1[C@H](c2ccccc2)[C@H](CO)N1C(=O)Cc1cccnc1)C1CCC1,81*,21[16.7 µM],0,?,3
COc1ccc(OC(C)C(=O)Nc2ccc(F)cc2F)cc1 (stereo not drawn),.,5,.,.,-2
C#CCOCCOCCOCCNc1nc(N2CCN(C(=O)[C@H](CC(N)=O)n3cc(C(N)[C@H](C)CC)nn3)CC2)nc(N2CCN(C(=O)[C@H](CC(N)=O)n3cc(C(N)[C@@H](C)CC)nn3)CC2)n1 (stereo partly drawn),1,4,1,21*,8
CC(/C=C1\SC(=S)N(NC(=O)c2ccncc2)C1=O)=C\c1ccccc1,0,0,0,-4,-32*
O=C(Nc1cccc(Cl)c1)N1[C@@H]2CNC[C@H]1C2c1ccc(-c2ccccc2)cc1 (stereo partly drawn),.,.,0,67*!,-60
CC(=O)c1cccc(NS(=O)(=O)c2ccc3c(c2)oc(=O)n3C)c1,1,208*,.,.,.
O=C(NC[C@@H]1CC[C@H]2[C@H](CN2S(=O)(=O)c2ccccc2)O1)NC1CCCCC1,.,.,.,-4,.
COC(=O)C1=C(C)N(Cc2ccc(Br)cc2)C(=S)NC1c1cccc(F)c1 (stereo not drawn),.,.,0,26*,16
CCCC#Cc1ccc([C@H]2[C@@H](CO)N3CCCCN(C(=O)NC4CCCC4)C[C@H]23)cc1,55,-23[16.7 µM],0,-37,-58
COc1ccc(C(C)(NC(C)=O)c2nc(-c3cc(F)cc(F)c3)cs2)cc1 (stereo not drawn),-3,1,1,-7,-10
O=C(c1cc(COc2c(F)cccc2F)on1)N1CCc2ccccc2C1,1,-10,.,-3,-23*
COc1ccc(CN2CCC(=O)N([C@H](CO)c3ccccc3)CC2)cc1,1,1,0,26*,6
SMILES,Cneo AK release,miR122 inh,E-selectin induc,DENV2 CPE rescue,rRNA inh HTS
COc1ccc(-c2c(C(=O)c3ccccc3)[nH]c(N)c2C(=O)NCc2ccccc2)cc1OC,.,.,.,-8,-36*
CCCC(=O)Nc1ccc2c(c1)C(=O)N(C)C[C@@H](OC)[C@@H](C)CN(C(=O)CC)[C@@H](C)CO2,.,-2[16.7 µM],0,.,-1
COc1cccc(C#Cc2ccc3c(c2)[C@@H]2[C@@H](CCN2S(=O)(=O)c2ccccc2)[C@@H](CO)N3)c1,.,.,-1,45*,2
COc1ccc(Cl)cc1/C=N/NC(=O)c1c(-c2ccccc2)noc1C,2,-3,.,?,-17*
CCOc1ccccc1N(C(=O)Nc1cccc(Cl)c1)C1=NC(C)CS1 (stereo not drawn),-1,7,.,0,-39
COC(=O)[C@H]1[C@H](CO)[C@H]2Cn3c(ccc(-c4ccccc4)c3=O)[C@H]2N1CCc1ccccc1,-4,4[16.7 µM],1,-4,-7
COC(=O)[C@@H]1[C@@H](CO)[C@@H]2Cn3c(cccc3=O)[C@@H]2N1CC1CCOCC1,0,.,0,5,3
COCC(=O)Nc1ccc2c(c1)[C@H]1C[C@H](CC(=O)NCc3ccccc3)O[C@@H](CO)[C@H]1O2,0,2[16.7 µM],0,21*,1
C[C@H]1CN([C@@H](C)CO)C(=O)c2cc(-c3ccccc3F)cnc2O[C@@H]1CN(C)Cc1ccc(F)cc1,-5,6[16.7 µM],1,12,-1
CC(C)NC(=O)Nc1ccc2c(c1)C(=O)N([C@H](C)CO)C[C@@H](C)[C@H](CN(C)Cc1ccc(C(=O)O)cc1)OCCCC[C@H](C)O2,-3,-2[16.7 µM],0,2,5
O=C(C[C@@H]1CC[C@@H]2[C@H](COC[C@@H](O)CN2Cc2cccc(C(F)(F)F)c2)O1)NCCc1ccccc1,-2,-8[16.7 µM],0,-5,-28
COc1cc2c(cc1OC)CN(C(=O)c1ccc(S(=O)(=O)N3CCCC3)cc1)CC2,.,.,2,-7,-2
O=C(C[C@@H]1CC[C@@H](NC(=O)c2cccnc2)[C@H](CO)O1)NCc1ccncn1,.,.,-1,.,1
